UBC13 inh – inhibitors of human UBC13 polyubiquitin chain formation | 330,000 compounds, 0.47% hits | TR-FRET | inhibition, % at 20 µM | P61088; in the data active = inhibition above about 45%, passing the limit was not always enough; inconclusive = no clear call, values can overlap the other calls
Target sequence (P61088 whole entry, looked up): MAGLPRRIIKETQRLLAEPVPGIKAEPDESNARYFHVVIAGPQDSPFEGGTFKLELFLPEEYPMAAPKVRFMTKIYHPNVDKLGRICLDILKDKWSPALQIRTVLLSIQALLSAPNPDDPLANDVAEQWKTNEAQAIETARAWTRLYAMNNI
pCIP destab – lowers stability of the mouse p/CIP coactivator protein. F442A p/CIP-EGFP cells, EGFP fluorescence, 16 h. decrease of EGFP signal, % at 10 µM. 290,000 compounds, 0.01% hits;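 active = EGFP signal decrease of at least 30% at 10 µM or well 3 SD below plate mean, unless failing retest; inactive = the rest, including hits failing retest or dose response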
PP1 inh – blocks human PP1-alpha phosphatase, a PP5 counter-screen; P62136; purified PP1alpha, OMFP fluorescence; inhibition, % at 6.7 µM; 320,000 compounds, 0.9% hits;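 active = inhibition above the mean inhibition of all tested compounds plus 3 SD, computed separately for each screening campaign, cut at about 15% in these data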
AI-2 QS modul – modulates the Vibrio harveyi AI-2 quorum sensing system | Vibrio harveyi JMH597 AI-2 luminescence/OD600 ratio, 9 h; hits give low values; strain lacks LuxN and CqsS sensors; 0 = neutral-control median | AID 2094 | activity change, % at 7.5 µM | 300,000 compounds, 0.4% hits; in the data active = activity change below about -75%, passing the limit was not always enough; inconclusive = no clear call, values can overlap the other calls;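 note: luminescence divided by OD600 gain over 9 h not by final OD600 alone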
T cruzi repl – blocks replication of Trypanosoma cruzi; T. cruzi beta-gal in NIH3T3, luminescence, 90 h; inhibition, % (test concentration not listed); 300,000 compounds, 1.4% hits; AID 1885;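 active = mean inhibition across valid replicates above about 55%, limit read from the data; inconclusive = mean below that limit but half or more replicates reach it; inactive = mean below it, under half of replicates reach it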;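 note: signal also drops with host cell toxicity which is not excluded here; higher percent means less beta-gal luminescence so fewer parasites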
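compound dosing = single 50 nL compound addition per well in DMSO | material = NIH/3T3 host cells with β-galactosidase reporter T. cruzi | input = 5,000 host fibroblasts per well | timing = ≥90 h infection period, 3 h prior cell attachment | read-out basis = percent inhibition of parasite-derived β-gal signal | detection = GalScreen β-gal luminescence, detergent lysis, 60 min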
Large screens that a line does not name were inactive. Shown are actives, neighbours in structure and some others; about 2.8% of the full set was active somewhere.

Cc1ccc(C(C)(C)C)cc1S(=O)(=O)N1CCC(C(=O)N2CCN(c3ccc(O)cc3)CC2)CC1	none (no result: pCIP destab, AI-2 QS modul, T cruzi repl)
Cn1c(O)c(N=NC(=O)c2cc(-c3cccs3)nc3ccccc23)c2ccccc21	none
CN(C)CCN(C(=O)c1ccc(S(=O)(=O)N2CCCC2)cc1)c1nc2ccc(Br)cc2s1	T cruzi repl 57
CCSc1nnc(NC(=O)Cn2cnc3ccccc3c2=O)s1	AI-2 QS modul -81
COc1ccc(C2=Nn3c([n+](C)c4ccccc43)SC2)cc1	T cruzi repl 70
CCOc1ccc(-n2c(C)cc(C(=O)CCl)c2C)cc1	T cruzi repl 85.6
C#CCOCCOCCOCCNc1nc(N2CCN(C(=O)[C@H](CCCN=C(N)N)n3cc(C(N)[C@@H](C)CC)nn3)CC2)nc(N2CCN(C(=O)[C@H](CCC(=O)O)n3cc([C@@H](N)CC(N)=O)nn3)CC2)n1 (stereo partly specified)	none (no result: pCIP destab, PP1 inh, AI-2 QS modul, T cruzi repl)
Cc1ccc2c(c1)NC(=O)c1cc([N+](=O)[O-])ccc1O2	none
CCC(CC)COC(=O)C(C#N)c1nc2ccccc2nc1N1CCN(CC)CC1 (stereo unspecified)	T cruzi repl 55
O=C(Nc1nc2c(F)cc(F)cc2s1)C1CCN(C(=O)c2ccc(F)cc2)CC1	none (no result: pCIP destab)
COc1ccc(C2C(Oc3ccccc3)C(=O)N2c2cc(C)ccc2C)cc1OC (stereo unspecified)	T cruzi repl 59.5
COc1ccc(CN2CCN(Cc3csc(C(C)=O)c3)CC2CCO)c(C)c1C (stereo unspecified)	T cruzi repl 55
Cc1cc(C)c(C(=O)Cn2cnc3cc([N+](=O)[O-])ccc3c2=O)cc1C	T cruzi repl 68
Cc1ccn2c(=O)nc(SCC(=O)N3N=C(c4cccs4)CC3c3ccc(F)cc3)nc2c1 (stereo unspecified)	T cruzi repl 59.0 (no result: pCIP destab)
CN(C)CCCn1c(-c2ccccc2)nc(=S)c2c1CCCC2	T cruzi repl 59
CN(CCOc1ccccc1)CC(=O)Nc1ccc(Cl)c(S(=O)(=O)N(C)C)c1	T cruzi repl 67
COc1cc(OC)cc(C(=O)NNc2nc3cc4c(cc3s2)OCO4)c1	none
Cn1c(=O)[nH]c(=O)c2c1nc(Br)n2CCCSc1nc2ccccc2o1	T cruzi repl 63
CC12CCC(C(=O)N3CCN(C(c4ccccc4)c4ccccc4)CC3)(OC1=O)C2(C)C (stereo unspecified)	T cruzi repl 56
O=C1Nc2ccccc2Oc2cc([N+](=O)[O-])ccc21	T cruzi repl 67
O=C(O)c1ccc(N/N=C/c2cccc(C(F)(F)F)c2)cc1	AI-2 QS modul -93
CCOc1cc(/C=C\[N+](=O)[O-])ccc1OCC(=O)N1CCOCC1	none
CCOc1ccc(-n2c(SCC(=O)Nc3ccc(Br)cc3)nc3n[nH]c(C)c3c2=N)cc1	PP1 inh 17
CCOC(=O)N1CCN(S(=O)(=O)N2CCCC(C(=O)NCCc3ccc(OC)c(OC)c3)C2)CC1 (stereo unspecified)	none
CCN1/C(=C/C(C)=O)Sc2ccc(OC)cc21	none
N#Cc1ccc(-c2ccc(OCC(O)CN3CCCCC3)cc2)cc1 (stereo unspecified)	T cruzi repl 62
COc1cccc(Nc2ncnc3sc(C)cc23)c1	none
CC(=O)c1ccc(-c2ccc(C(=O)Nc3nc(-c4ccccn4)cs3)o2)cc1	none (no result: pCIP destab, PP1 inh, AI-2 QS modul, T cruzi repl)
CC(C)(C)c1ccc(OCC(=O)Nc2ccc(C(=O)Nc3ccccc3C(=O)O)cc2)cc1	none
COc1ccc2c(c1)N(C)/C(=C/c1cccc[n+]1C)S2	T cruzi repl 56
Cc1ccc(Sc2ccc(CO)cc2[N+](=O)[O-])cc1	none
O=C(OCC(=O)N1CCOCC1)c1ccc(Cl)cc1[N+](=O)[O-]	AI-2 QS modul -79
O=C1/C(=C\c2ccccc2)SC(=S)N1CCC(=O)N1CCCCC1CCO (stereo unspecified)	none
O=C(/C=C/c1ccco1)NCc1ccc2c(c1)OCO2	AI-2 QS modul -77
CCCCCCCCn1c(N2CCN(c3cccc(Cl)c3)CC2)nc2c1c(=O)[nH]c(=O)n2C	T cruzi repl 55
Cc1nnc(SCc2ccc(Cl)cc2)nc1/C=C/N(C)C	T cruzi repl 61.0
Brc1ccc2ncnc(Nc3ccc(N4CCOCC4)cc3)c2c1	T cruzi repl 62
Cc1ccc(Nc2nnc(C3C(=O)N(C)C4(C)CC3c3cc(Br)ccc3O4)s2)cc1 (stereo unspecified)	none
